Assay [1] addresses Protein-tyrosine kinase 2-beta (Homo sapiens) (UniProt Q14289). Briefly: Inhibition of Pyk2 at 0.1 uM; values are per cent of control.
Assay [2] concerns the target Proto-oncogene tyrosine-protein kinase Src (Homo sapiens) (UniProt P12931). Briefly: Inhibition of c-SRC at 0.1 uM; values are per cent of control.
Assay [3] deals with T1, Tyrosine-protein kinase JAK3 (Homo sapiens) (UniProt P52333).
T1 sequence (whole entry): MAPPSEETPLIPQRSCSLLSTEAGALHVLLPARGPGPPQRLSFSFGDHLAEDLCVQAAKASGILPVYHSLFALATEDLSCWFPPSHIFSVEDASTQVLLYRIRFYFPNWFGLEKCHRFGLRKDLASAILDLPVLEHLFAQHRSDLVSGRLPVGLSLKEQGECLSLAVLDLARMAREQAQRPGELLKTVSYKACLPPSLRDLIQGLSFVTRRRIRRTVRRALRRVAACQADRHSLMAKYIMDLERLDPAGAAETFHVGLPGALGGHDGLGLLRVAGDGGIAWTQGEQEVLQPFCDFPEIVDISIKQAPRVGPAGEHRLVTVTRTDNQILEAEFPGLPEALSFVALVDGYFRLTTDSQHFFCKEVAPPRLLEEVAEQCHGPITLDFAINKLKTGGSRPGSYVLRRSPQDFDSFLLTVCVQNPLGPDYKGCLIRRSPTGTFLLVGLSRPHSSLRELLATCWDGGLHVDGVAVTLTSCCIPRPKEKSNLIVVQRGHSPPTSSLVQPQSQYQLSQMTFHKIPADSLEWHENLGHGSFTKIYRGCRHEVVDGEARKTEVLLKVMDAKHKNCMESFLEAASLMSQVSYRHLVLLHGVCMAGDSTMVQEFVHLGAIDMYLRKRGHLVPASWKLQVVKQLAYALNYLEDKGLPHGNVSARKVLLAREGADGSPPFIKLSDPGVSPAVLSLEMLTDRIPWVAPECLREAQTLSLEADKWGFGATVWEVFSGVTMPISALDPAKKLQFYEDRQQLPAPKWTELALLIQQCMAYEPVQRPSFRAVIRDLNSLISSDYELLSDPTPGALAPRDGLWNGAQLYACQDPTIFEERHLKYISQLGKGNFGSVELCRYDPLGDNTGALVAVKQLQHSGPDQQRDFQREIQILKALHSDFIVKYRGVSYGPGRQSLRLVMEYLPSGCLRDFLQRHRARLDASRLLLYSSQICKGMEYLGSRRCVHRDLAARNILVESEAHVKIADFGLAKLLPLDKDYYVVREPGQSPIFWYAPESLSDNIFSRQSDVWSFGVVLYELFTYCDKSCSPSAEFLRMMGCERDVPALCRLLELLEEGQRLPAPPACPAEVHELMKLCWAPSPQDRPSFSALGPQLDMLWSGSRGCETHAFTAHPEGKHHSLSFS
Briefly: Inhibition of JAK3 at 1 uM. A digest of the protocol: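 Each selected inhibitor was tested at two concentrations, 0.1 and 1.0 micromolar. Values are reported as inhibition at each concentration.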

Assay [4] has as its target Serine/threonine-protein kinase PLK2 (Homo sapiens) (UniProt Q9NYY3). Briefly: Inhibition of Snk at 0.1 uM; values are per cent of control.
The target of assay [5] is CDK6/cyclin D3 (Homo sapiens) (UniProt P30281+Q00534). The assay can be described thus: Inhibition of CDK6/cyclin D3 at 0.1 uM; values are per cent of control.
The target of assay [6] is RAC-beta serine/threonine-protein kinase (Homo sapiens) (UniProt P31751). Briefly: Inhibition of PKBbeta at 0.1 uM; values are per cent of control.
RAC-beta serine/threonine-protein kinase (Homo sapiens), sequence (P31751 whole entry): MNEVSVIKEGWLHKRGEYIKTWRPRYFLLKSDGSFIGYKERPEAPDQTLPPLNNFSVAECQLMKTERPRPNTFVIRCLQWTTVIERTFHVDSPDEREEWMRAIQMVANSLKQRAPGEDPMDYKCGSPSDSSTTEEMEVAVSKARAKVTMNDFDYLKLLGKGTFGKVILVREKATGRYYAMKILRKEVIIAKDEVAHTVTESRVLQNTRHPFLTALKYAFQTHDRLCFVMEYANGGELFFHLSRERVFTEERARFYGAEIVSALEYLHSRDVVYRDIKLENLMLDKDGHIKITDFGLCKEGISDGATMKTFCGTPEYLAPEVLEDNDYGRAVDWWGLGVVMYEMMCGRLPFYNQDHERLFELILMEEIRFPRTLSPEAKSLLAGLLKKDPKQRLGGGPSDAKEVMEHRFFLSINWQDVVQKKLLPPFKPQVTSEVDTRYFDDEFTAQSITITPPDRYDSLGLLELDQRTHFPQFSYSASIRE
The target of assay [7] is T2, Activin receptor type-1B (Homo sapiens) (UniProt P36896).
T2 sequence (whole entry): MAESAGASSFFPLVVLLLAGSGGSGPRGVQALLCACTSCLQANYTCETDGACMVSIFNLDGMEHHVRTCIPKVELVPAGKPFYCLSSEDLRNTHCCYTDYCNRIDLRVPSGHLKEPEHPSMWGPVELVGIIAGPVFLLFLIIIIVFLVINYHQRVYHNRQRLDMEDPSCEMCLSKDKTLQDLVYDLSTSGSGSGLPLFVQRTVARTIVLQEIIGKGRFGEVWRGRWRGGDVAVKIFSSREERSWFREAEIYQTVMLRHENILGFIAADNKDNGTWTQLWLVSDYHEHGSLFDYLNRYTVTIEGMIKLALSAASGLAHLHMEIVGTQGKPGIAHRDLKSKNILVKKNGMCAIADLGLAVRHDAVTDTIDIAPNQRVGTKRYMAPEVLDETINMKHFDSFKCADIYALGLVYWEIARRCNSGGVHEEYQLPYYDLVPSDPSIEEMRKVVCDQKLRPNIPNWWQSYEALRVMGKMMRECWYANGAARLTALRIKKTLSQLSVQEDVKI
Briefly: Inhibition of ALK4 at 1 uM; values are per cent of control.

Assay [8] has as its target T3, Serine/threonine-protein kinase STK11 (Homo sapiens) (UniProt Q15831).
T3 sequence (whole entry): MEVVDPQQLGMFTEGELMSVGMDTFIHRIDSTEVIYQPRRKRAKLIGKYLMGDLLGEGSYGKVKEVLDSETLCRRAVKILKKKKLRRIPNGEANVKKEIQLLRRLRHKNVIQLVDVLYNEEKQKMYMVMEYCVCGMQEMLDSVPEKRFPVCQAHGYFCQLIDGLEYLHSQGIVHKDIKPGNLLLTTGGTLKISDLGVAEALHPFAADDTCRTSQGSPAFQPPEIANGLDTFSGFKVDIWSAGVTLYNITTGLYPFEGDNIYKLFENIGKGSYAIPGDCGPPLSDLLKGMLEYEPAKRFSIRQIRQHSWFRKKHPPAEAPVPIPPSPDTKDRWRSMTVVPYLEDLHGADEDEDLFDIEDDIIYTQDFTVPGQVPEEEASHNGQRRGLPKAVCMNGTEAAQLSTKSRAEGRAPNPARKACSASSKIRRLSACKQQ
The assay can be described thus: Inhibition of LKB1 at 1 uM; values are per cent of control.

Protein-tyrosine kinase 2-beta (Homo sapiens), sequence (Q14289 whole entry, looked up): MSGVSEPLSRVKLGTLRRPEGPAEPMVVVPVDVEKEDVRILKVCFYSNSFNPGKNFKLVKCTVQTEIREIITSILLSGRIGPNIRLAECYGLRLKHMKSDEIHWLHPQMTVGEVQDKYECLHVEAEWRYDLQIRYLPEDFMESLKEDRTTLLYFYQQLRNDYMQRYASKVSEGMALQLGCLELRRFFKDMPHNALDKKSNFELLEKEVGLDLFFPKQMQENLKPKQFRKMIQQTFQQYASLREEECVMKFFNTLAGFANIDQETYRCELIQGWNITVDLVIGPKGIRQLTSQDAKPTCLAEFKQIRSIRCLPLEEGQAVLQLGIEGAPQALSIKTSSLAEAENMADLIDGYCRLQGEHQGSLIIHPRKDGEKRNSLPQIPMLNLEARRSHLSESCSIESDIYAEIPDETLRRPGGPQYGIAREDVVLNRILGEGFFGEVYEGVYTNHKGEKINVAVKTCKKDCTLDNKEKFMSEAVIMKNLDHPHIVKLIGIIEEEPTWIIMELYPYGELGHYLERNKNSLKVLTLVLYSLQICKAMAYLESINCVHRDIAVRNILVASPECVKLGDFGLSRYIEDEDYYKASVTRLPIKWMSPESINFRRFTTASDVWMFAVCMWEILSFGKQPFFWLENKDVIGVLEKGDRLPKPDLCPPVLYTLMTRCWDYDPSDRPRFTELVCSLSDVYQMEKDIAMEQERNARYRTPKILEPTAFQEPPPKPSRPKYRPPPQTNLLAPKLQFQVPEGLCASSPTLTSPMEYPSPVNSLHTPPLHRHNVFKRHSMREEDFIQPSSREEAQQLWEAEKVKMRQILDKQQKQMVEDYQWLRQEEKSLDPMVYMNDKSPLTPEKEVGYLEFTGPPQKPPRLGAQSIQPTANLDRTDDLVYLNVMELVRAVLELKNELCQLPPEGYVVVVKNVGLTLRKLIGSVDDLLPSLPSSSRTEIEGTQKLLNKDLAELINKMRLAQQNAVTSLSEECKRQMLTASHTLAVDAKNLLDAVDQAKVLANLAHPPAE
Proto-oncogene tyrosine-protein kinase Src (Homo sapiens), sequence (P12931 2-536 limits assumed): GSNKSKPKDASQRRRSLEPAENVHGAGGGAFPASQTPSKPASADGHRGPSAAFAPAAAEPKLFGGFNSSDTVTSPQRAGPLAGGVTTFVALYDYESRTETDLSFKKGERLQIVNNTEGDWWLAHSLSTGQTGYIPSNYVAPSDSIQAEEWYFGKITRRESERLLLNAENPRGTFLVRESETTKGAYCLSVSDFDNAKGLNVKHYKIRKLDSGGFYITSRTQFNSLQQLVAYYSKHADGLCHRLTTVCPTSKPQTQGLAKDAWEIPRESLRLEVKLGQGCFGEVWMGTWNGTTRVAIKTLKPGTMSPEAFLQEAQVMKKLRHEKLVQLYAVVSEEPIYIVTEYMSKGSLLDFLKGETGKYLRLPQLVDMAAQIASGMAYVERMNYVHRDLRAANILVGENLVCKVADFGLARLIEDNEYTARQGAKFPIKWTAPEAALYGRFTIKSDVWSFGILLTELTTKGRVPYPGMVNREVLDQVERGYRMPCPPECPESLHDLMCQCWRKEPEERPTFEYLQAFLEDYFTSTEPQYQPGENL
Serine/threonine-protein kinase PLK2 (Homo sapiens), sequence (Q9NYY3 whole entry, looked up): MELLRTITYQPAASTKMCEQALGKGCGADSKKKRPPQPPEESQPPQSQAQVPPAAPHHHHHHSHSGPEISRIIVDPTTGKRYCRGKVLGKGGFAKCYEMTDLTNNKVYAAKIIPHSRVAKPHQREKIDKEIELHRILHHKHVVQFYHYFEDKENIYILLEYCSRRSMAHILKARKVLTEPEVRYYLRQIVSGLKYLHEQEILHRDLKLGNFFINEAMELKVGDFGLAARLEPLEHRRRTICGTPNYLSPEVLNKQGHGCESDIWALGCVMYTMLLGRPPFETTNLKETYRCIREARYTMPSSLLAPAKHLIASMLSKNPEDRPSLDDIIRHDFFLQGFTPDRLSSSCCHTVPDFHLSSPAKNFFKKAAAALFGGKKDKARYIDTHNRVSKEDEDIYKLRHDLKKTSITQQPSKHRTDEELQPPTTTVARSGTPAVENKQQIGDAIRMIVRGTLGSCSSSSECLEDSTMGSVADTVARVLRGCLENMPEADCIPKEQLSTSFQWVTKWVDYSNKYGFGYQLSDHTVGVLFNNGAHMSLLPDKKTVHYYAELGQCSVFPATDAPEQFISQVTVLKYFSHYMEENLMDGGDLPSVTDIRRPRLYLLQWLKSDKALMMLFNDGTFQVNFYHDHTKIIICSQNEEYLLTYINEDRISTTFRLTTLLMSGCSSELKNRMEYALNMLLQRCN

Consider `Cc1ccc2cc(-c3n[nH]c4ccc(NC5CCNC5)cc34)[nH]c2c1` (stereo unspecified), for which the residual activity in assay [1] came to 71%; in assay [2], 16%; in assay [4], 90%; in assay [5], 70%; in assay [6] it was 107%; in assay [7], 114%. Moreover, the residual activity in assay [8] is 98%. In addition, the inhibition in assay [3] was found to be 8%.

With `Cc1ccc2cc(-c3n[nH]c4ccc(NC5CCN(Cc6ccccc6)CC5)cc34)[nH]c2c1`, the residual activity was 66% in assay [1]; 31% in assay [2]; 78% in assay [4]; 80% in assay [5]; 103% in assay [6]; 103% in assay [7]. Also, the residual activity in assay [8] was 101%. Besides, the inhibition in assay [3] is 5%.

One may read the residual activity as the signal under treatment as a percentage of the control signal. One may read the inhibition as the change of the read-out against control, counted positive when it falls. A low value points to little suppression.

The values are drawn from ChEMBL document CHEMBL1681705, “Optimisation of ITK inhibitors through successive iterative design cycles” (Bioorg Med Chem Lett, 2011).
